From PMC2077835 (Drug metabolism and disposition: the biological fate of …, 2006)

What was measured:
[1] = target: recombinant human CYP4F12 (Homo sapiens, UniProt Q9HCS2); test: DB289 consumption by recombinant CYP4F12; assay type: in vitro ADME; details: 3.0 μM DB289, 50 pmol/ml P450, 15 min
Method in brief: (§1)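 A second recombinant panel (Supersomes; the CYP2J2, CYP3A7 and CYP4F forms coexpressed with reductase and cytochrome b5). Each enzyme was incubated alone with 3.0 μM substrate and NADPH in pH 7.4 phosphate/MgCl2 at 37°C for 15 min. Acetonitrile quench with internal standard, centrifugation, LC/MS/MS. Percent consumed normalised to 0 min. Control Supersomes; means of duplicates.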

[2] = DB289 consumption in 10 individual HLM samples, correlation analysis; assay type: in vitro ADME, human; details: 0.3 μM DB289
Method in brief: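 Ten individual human liver microsome samples, each characterised by the supplier for P450 marker activities. Standard NADPH incubations at 37°C began with 0.3 μM substrate. Rate of disappearance measured by LC/MS/MS and plotted against each P450 marker activity. Pearson r calculated; p < 0.05 taken as significant.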

recombinant human CYP3A5 = recombinant human CYP3A5 (Homo sapiens, UniProt P20815); test: DB289 consumption by recombinant CYP3A5; assay type: in vitro ADME; details: 3.0 μM DB289, 50 pmol/ml P450, 15 min
Method in brief: (§2)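 Baculovirus-insect-cell Supersomes coexpressing human P450 with NADPH-P450 reductase; the CYP2E1 enzyme also had cytochrome b5. 3.0 μM substrate, 50 pmol/ml P450 (100 pmol/ml for CYP2C8 and CYP2C9), in 100 mM phosphate pH 7.4 with 3.3 mM MgCl2 and 1 mM NADPH, 37°C, 15 min. Quenched in ice-cold acidified acetonitrile with deuterated internal standard, then LC/MS/MS. Percent consumed relative to 0 min; control Supersomes; duplicates.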

CYP2E1 [3] = target: T1, CYP2E1 (Homo sapiens, UniProt P05181); test: DB289 consumption by recombinant CYP2E1; assay type: in vitro ADME; details: 3.0 μM DB289, 50 pmol/ml P450, 15 min
Method in brief: as §2

CYP2C9 = CYP2C9 (Homo sapiens, UniProt P11712); test: Inhibition of P450 activities by DB289: diclofenac 4′-hydroxylation; assay type: in vitro ADME; details: 3.0 μM DB289, pooled HLMs 0.25 mg/ml
Method in brief: (§3)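 Test compound (3.0 μM) was preincubated 0 and 15 min with pooled microsomes (0.25 mg/ml) and 2 mM NADPH (final concentrations). A P450-selective marker substrate was then added and marker activity measured. Reference selective chemical inhibitors were run for comparison (none for CYP4A11). Solvent-only controls.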

[4] = target: recombinant human CYP4F3A (Homo sapiens, UniProt Q08477); test: DB289 consumption by recombinant CYP4F3A; assay type: in vitro ADME; details: 3.0 μM DB289, up to 120 min
recombinant human CYP1B1 = recombinant human CYP1B1 (Homo sapiens, UniProt Q16678); test: DB289 consumption by recombinant CYP1B1; assay type: in vitro ADME; details: 3.0 μM DB289, 50 pmol/ml P450, 15 min
Method in brief: as §2

recombinant human CYP2B6 = recombinant human CYP2B6 (Homo sapiens, UniProt P20813); test: DB289 consumption by recombinant CYP2B6; assay type: in vitro ADME; details: 3.0 μM DB289, 50 pmol/ml P450, 15 min
Method in brief: as §2

[5] = Incubation of DB289 with pooled human liver microsomes; assay type: in vitro ADME; details: 15 μM DB289, 0.2 mg/ml HLMs, NADPH
Method in brief: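 Pooled liver microsomes (50 donors, mixed gender) at 0.2 mg/ml with 15 μM substrate in a 1 ml mix, equilibrated 5 min at 37°C, then started with NADPH. Aliquots taken at 0, 5, 15, 30 and 120 min into ice-cold acetonitrile. LC/UV at 359 nm against an external 0.1–15 μM calibration; metabolites identified by retention time versus synthetic standards. Single determination; controls lacked NADPH, protein or substrate.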

CYP2D6 = CYP2D6 (Homo sapiens, UniProt P10635); test: DB289 consumption by recombinant CYP2D6; assay type: in vitro ADME; details: 3.0 μM DB289, 50 pmol/ml P450, 15 min
Method in brief: as §2

recombinant human CYP3A4 = recombinant human CYP3A4 (Homo sapiens, UniProt P08684); test: DB289 consumption by recombinant CYP3A4; assay type: in vitro ADME; details: 3.0 μM DB289, 50 pmol/ml P450, 15 min
Method in brief: as §2

CYP4A11 = CYP4A11 (Homo sapiens, UniProt Q02928); test: Inhibition of P450 activities by DB289: lauric acid 12-hydroxylation; assay type: in vitro ADME; details: 3.0 μM DB289, pooled HLMs 0.25 mg/ml
Method in brief: as §3

CYP2E1 [6] = target: T1, CYP2E1; test: Inhibition of P450 activities by DB289: lauric acid 11-hydroxylation; assay type: in vitro ADME; details: 3.0 μM DB289, pooled HLMs 0.25 mg/ml
Method in brief: as §3

[7] = target: recombinant human CYP2C18 (Homo sapiens, UniProt P33260); test: DB289 consumption by recombinant CYP2C18; assay type: in vitro ADME; details: 3.0 μM DB289, 50 pmol/ml P450, 15 min
recombinant human CYP1A1 = recombinant human CYP1A1 (Homo sapiens, UniProt P04798); test: DB289 consumption by recombinant CYP1A1; assay type: in vitro ADME; details: 3.0 μM DB289, 50 pmol/ml P450, 15 min
Method in brief: as §2

CYP2C19 = CYP2C19 (Homo sapiens, UniProt P33261); test: DB289 consumption by recombinant CYP2C19; assay type: in vitro ADME; details: 3.0 μM DB289, 50 pmol/ml P450, 15 min
Method in brief: as §2

recombinant human CYP1A2 = recombinant human CYP1A2 (Homo sapiens, UniProt P05177); test: Kinetics of M1 formation by recombinant CYP1A2; assay type: in vitro ADME
Method in brief: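 Recombinant P450 (10–50 pmol/ml) with substrate from 0.05 μM upward, under initial-rate conditions (<20% consumption). 250 μl at 37°C, started with NADPH after 5 min equilibration. Run times: 2 min for CYP1A1/1A2; 5 min for CYP1B1, 2J2 and 4F2; 15 min for CYP2C8, 4F3B and 4F12. M1 measured by LC/MS/MS. Mean of duplicates fitted to Michaelis-Menten; CLint = Vmax/Km.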

[8] = target: flavin monooxygenase 3 (FMO3) (Homo sapiens, UniProt P31513); test: Incubation of DB289 with recombinant FMO3; assay type: in vitro ADME; details: FMO3 0.5 mg/ml
Method in brief: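 Baculovirus insect-cell-expressed human FMO3 at 0.5 mg/ml. Incubated with substrate under the conditions used for the liver-microsome consumption assay: pH 7.4 phosphate, MgCl2, NADPH, 37°C. Analysed by LC/MS/MS.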

CYP3A4/5 = test: Inhibition of P450 activities by DB289: testosterone 6β-hydroxylation; assay type: in vitro ADME, human; details: 3.0 μM DB289, pooled HLMs 0.25 mg/ml
Method in brief: as §3

[9] = Kinetics of M1 formation by pooled HLMs; assay type: in vitro ADME, human
Method in brief: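 Initial-rate conditions (<20% substrate consumption). Pooled microsomes at 0.02 mg/ml with substrate from 0.05 μM upward, in 250 μl. Equilibrated 5 min at 37°C, started with NADPH, run 3 min. M1 measured by LC/MS/MS. Mean of duplicates fitted to Michaelis-Menten by nonlinear regression, with an Eadie-Hofstee plot; CLint = Vmax/Km.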

recombinant human CYP3A7 = recombinant human CYP3A7 (Homo sapiens, UniProt P24462); test: DB289 consumption by recombinant CYP3A7; assay type: in vitro ADME; details: 3.0 μM DB289, 50 pmol/ml P450, 15 min
Method in brief: as §1

recombinant human CYP2C8 = recombinant human CYP2C8 (Homo sapiens, UniProt P10632); test: DB289 consumption by recombinant CYP2C8; assay type: in vitro ADME; details: 3.0 μM DB289, 100 pmol/ml P450, 15 min
Method in brief: as §2

T1 sequence (P05181 whole entry): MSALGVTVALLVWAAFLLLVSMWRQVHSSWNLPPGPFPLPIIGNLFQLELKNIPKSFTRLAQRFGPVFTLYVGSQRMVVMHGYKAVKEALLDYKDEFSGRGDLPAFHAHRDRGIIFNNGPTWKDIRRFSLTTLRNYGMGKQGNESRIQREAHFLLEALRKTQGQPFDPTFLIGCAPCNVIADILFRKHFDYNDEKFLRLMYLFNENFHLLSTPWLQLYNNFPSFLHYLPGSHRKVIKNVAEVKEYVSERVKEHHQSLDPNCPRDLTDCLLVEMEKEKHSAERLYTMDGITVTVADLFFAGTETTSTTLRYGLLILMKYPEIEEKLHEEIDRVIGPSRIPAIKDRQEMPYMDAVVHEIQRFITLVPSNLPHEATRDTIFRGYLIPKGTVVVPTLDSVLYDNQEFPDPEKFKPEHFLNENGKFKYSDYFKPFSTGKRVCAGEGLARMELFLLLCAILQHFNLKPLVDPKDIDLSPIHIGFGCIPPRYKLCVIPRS
recombinant human CYP1A1, sequence (P04798 whole entry): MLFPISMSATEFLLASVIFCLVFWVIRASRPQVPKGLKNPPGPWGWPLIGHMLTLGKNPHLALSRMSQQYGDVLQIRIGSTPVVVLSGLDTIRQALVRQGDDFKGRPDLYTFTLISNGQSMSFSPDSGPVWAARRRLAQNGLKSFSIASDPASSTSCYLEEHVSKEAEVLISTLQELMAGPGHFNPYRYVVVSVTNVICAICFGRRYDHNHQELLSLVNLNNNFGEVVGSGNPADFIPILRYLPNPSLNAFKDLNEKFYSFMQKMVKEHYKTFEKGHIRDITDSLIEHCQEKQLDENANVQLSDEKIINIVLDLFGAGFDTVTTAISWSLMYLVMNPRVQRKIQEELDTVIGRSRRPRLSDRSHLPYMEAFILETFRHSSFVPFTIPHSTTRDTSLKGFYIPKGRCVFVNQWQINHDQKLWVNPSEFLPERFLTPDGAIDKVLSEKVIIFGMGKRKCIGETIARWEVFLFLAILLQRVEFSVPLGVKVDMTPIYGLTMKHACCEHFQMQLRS
CYP2D6, sequence (P10635 whole entry): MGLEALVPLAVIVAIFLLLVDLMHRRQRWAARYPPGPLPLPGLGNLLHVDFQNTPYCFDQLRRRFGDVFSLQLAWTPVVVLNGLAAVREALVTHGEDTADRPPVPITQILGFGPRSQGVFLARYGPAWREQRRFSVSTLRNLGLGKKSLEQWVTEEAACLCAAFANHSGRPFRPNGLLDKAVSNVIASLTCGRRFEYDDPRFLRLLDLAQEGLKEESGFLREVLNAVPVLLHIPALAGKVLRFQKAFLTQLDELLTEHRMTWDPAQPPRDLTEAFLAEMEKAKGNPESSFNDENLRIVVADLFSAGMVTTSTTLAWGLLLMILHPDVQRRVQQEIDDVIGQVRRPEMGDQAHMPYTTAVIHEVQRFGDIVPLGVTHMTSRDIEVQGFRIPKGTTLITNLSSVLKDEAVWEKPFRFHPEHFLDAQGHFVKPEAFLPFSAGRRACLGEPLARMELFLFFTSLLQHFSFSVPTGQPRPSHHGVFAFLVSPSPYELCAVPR
recombinant human CYP3A5, sequence (P20815 whole entry): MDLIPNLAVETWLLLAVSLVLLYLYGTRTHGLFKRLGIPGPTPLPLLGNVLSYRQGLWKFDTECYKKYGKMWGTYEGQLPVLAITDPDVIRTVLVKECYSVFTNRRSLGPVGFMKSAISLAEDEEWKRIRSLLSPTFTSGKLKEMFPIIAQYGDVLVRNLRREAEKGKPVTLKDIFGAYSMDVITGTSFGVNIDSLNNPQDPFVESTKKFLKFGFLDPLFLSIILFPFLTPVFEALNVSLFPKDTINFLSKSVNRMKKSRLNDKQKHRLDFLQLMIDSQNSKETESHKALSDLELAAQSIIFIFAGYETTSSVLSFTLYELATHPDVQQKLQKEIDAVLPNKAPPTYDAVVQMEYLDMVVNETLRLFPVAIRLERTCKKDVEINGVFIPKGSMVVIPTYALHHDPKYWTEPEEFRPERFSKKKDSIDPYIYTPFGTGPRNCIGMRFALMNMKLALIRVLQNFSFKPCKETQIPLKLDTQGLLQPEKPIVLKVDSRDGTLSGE
recombinant human CYP4F12, sequence (Q9HCS2 whole entry): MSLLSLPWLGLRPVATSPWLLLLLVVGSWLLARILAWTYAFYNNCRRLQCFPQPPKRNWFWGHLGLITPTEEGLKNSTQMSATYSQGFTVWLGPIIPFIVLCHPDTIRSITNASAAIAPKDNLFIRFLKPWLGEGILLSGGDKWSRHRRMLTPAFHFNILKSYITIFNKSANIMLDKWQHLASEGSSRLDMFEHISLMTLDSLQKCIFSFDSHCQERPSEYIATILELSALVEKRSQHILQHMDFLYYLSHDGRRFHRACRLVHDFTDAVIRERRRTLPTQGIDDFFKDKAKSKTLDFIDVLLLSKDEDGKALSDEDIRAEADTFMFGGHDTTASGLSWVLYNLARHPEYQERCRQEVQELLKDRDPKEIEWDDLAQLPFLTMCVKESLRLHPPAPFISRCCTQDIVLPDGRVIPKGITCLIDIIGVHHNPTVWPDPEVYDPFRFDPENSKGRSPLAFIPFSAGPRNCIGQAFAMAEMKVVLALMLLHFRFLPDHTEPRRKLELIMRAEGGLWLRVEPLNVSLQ
CYP4A11, sequence (Q02928 5-519): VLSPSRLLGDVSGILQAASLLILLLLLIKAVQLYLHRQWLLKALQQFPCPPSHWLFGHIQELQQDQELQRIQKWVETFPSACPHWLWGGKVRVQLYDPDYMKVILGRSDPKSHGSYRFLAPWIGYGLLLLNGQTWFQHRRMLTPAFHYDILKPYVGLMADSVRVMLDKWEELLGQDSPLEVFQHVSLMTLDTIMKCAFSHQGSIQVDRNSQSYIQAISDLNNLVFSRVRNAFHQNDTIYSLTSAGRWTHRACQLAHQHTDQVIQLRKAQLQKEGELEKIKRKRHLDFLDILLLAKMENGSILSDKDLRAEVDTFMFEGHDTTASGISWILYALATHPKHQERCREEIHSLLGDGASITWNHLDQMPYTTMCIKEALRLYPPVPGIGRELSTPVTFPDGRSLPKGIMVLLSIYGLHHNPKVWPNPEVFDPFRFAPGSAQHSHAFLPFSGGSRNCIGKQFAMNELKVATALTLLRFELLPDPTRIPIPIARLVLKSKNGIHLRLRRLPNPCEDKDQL
recombinant human CYP3A4, sequence (P08684 2-503 limits assumed): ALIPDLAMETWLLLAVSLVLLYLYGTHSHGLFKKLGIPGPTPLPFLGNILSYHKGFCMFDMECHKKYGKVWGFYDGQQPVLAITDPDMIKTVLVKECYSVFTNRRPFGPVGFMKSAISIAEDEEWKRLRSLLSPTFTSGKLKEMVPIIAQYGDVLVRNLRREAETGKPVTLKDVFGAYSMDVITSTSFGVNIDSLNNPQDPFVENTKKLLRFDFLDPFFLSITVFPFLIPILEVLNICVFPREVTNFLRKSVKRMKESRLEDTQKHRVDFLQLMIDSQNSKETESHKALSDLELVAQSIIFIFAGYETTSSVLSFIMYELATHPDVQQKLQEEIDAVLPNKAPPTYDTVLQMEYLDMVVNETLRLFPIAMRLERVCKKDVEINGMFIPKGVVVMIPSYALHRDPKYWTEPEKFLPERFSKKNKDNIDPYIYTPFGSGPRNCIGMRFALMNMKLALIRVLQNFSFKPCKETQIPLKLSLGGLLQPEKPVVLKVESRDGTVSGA
recombinant human CYP2B6, sequence (P20813 whole entry): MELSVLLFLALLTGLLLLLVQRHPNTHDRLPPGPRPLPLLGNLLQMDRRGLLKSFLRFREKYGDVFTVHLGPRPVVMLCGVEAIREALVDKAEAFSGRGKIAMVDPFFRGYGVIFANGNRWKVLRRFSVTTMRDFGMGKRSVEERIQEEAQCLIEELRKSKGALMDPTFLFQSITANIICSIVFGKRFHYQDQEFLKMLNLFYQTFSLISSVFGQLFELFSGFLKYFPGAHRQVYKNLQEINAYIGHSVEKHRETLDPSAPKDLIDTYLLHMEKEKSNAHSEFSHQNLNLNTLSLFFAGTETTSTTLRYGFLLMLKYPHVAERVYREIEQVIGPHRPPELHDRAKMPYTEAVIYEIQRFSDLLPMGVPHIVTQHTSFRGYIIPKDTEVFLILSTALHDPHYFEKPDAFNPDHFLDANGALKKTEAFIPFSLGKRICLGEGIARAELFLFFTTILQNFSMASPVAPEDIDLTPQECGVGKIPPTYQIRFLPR
flavin monooxygenase 3 (FMO3), sequence (P31513 whole entry): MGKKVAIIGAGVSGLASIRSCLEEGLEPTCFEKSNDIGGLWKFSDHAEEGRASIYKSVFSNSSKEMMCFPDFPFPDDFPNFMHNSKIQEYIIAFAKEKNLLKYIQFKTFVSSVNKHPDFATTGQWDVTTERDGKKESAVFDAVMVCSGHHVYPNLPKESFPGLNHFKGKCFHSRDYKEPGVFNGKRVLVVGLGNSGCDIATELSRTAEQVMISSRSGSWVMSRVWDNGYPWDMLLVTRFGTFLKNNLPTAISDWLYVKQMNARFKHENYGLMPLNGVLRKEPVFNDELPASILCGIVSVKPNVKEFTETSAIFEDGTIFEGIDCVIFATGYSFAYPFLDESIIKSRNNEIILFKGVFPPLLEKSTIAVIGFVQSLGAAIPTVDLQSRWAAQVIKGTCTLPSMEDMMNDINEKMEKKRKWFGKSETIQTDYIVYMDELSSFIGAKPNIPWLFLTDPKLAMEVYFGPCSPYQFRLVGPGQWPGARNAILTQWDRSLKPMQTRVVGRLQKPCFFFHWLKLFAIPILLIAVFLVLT

SMILES: CON=C(N)c1ccc(-c2ccc(-c3ccc(C(N)=NOC)cc3)o2)cc1 [DB289, 2,5-bis(4-amidinophenyl)furan-bis-O-methylamidoxime]
- percentage of substrate consumed [1]: 10%
- variation of rate of DB289 consumption among 10 individual HLMs [2]: 4 fold
- percentage of substrate consumed (recombinant human CYP3A5): 8%
- percentage of substrate consumed (CYP2E1 [3]): 7%
- inhibition of CYP2C9 activity (CYP2C9): 20−25%
- DB289 consumption [4]: little DB289 consumption
- percentage of substrate consumed (recombinant human CYP1B1): 46%
- percentage of substrate consumed (recombinant human CYP2B6): less than 5%
- half-life in pooled HLM [5]: 12 min
- time by which DB289 was completely consumed [5]: ≤ 120 min
- percentage of substrate consumed (CYP2D6): 9%
- percentage of substrate consumed (recombinant human CYP3A4): 18%
- inhibition of CYP4A11 activity (CYP4A11): minimal to no inhibition
- inhibition of CYP2E1 activity (CYP2E1 [6]): minimal to no inhibition
- percentage of substrate consumed [7]: less than 5%
- percentage of substrate consumed (recombinant human CYP1A1): 82%
- percentage of substrate consumed (CYP2C19): less than 5%
- efficiency of CYP1A2 relative to CYP3A4, 2D6, 2E1, or 3A5 (intrinsic or maximal clearance) (recombinant human CYP1A2): ≥ 300 fold
- metabolism of DB289 by recombinant human FMO3 [8]: did not show any detectable metabolism
- inhibition of CYP3A activity (CYP3A4/5): minimal to no inhibition
- Vmax ([9]; DB289 O-demethylation in HLMs): 3770 pmol/min/mg protein
- Vmax ([9]; M1 formation, 0.02 mg/ml HLM, 3 min): 3.8 nmol/min/mg protein
- Vmax ([9]; M1 formation, 0.02 mg/ml HLM, 3 min, total P450): 10.5 nmol/min/nmol P450
- percentage of substrate consumed (recombinant human CYP3A7): less than 5%
- percentage of substrate consumed (recombinant human CYP2C8): 5%
